Measurements from different studies.
Protocols differ between the studies behind these lines. In brackets after ≈: the same amount, converted by molar mass.
Organism: Enterococcus faecalis

| Structure (SMILES) | assay | system | conditions | measurement | value |
| --- | --- | --- | --- | --- | --- |
| CC(C)C(C)CCCCCCCCCCCc1cc(O)cc(O)c1 (centres unmarked) | microbial growth | ATCC29212 | – | IC50 | 13.2 µM |
| COc1ccc(OS(=O)(=O)NC(=O)CCCCc2ccccc2)cc1 | microbial growth | ATCC33186 | – | MIC | > 200 µg/mL |
| CC(C)CCCCCCCCCCCCCCCc1cc(O)cc(O)c1 | microbial growth | ATCC29212 | – | IC50 | 15.3 µM |
| CCCCCCCC/C=C\CCCCCCCC(=O)C(F)(F)P(=O)(O)O | microbial growth | ATCC33186 | – | MIC | 6.25 µg/mL (≈ 15.8 µM) |
| CC1(C)S[C@@H]2[C@H](NC(=O)COc3ccccc3)C(=O)N2[C@H]1C(=O)O | microbial killing | – | drug-resistant strain, clinical isolate | MBC | > 128 µg/mL |
| COc1ccc(CNO)c(C)c1 | microbial growth | ATCC19433 | 8 h | MIC50 | < 80 µg/mL |
| CCCCCCCC(=O)CP(=O)(O)O | microbial growth | ATCC33186 | – | MIC | > 200 µg/mL |
| C=C(NC(=O)C(=C)NC(=O)c1csc(C2=N[C@@H]3c4csc(n4)[C@H]4NC(=O)c5csc(n5)[C@H]([C@](C)(O)[C@@H](C)O)NC(=O)[C@H]5CSC(=N5)/C(=C/C)NC(=O)[C@H]([C@@H](C)O)NC(=O)c5csc(n5)[C@]3(CC2)NC(=O)[C@H](C)NC(=O)C(=C)NC(=O)[C@H](C)NC(=O)[C@H]([C@@H](C)CC)N[C@@H]2C=Cc3c([C@H](C)O)cc(nc3[C@H]2O)C(=O)O[C@@H]4C)n1)C(N)=O | microbial growth | VRE | – | MIC | 0.12 µg/mL (≈ 0.0721 µM) |
| CCCCCCCCCCCCCCCC(=O)NS(=O)(=O)OC1CCCCC1 | microbial growth, broth dilution | ATCC33186 | – | MIC | 12.5 µg/mL (≈ 29.9 µM) |
| O=C(CCCCc1ccccc1)CP(=O)(O)O | microbial growth | ATCC33186 | – | MIC | > 200 µg/mL |
| CCCCCCCCCCCCCCCC(=O)NS(=O)(=O)Oc1ccc(Cl)c(Cl)c1 | microbial growth, broth dilution | ATCC33186 | – | MIC | 0.8 µg/mL (≈ 1.66 µM) |
| CCC(CCCCCCCCCCc1cc(O)cc(O)c1)C(C)C (centres unmarked) | microbial growth | ATCC29212 | – | IC50 | 9.23 µM |
| CCCCCCCCCCCCCCCC(=O)NS(=O)(=O)OC1CCOCC1 | microbial growth, broth dilution | ATCC33186 | – | MIC | 25 µg/mL (≈ 59.6 µM) |
| CC1(C)S[C@@H]2[C@H](NC(=O)[C@H](N)c3ccccc3)C(=O)N2[C@H]1C(=O)O | microbial growth, well diffusion | ATCC51299 | 60000 µg/mL | inhibition zone | 28 mm |
